Experimental data published in ChEMBL document CHEMBL4130608, “Isolation, Derivative Synthesis, and Structure-Activity Relationships of Antiparasitic Bromopyrrole Alkaloids from the Marine Sponge Tedania brasiliensis” (J Nat Prod, 2018).
≈ marks a conversion by molar mass, not a printed value.

Key:
[1] = test system: Trypanosoma cruzi; assay: Antitrypanosomal activity against Trypanosoma cruzi Y epimastigotes after 24 hrs by MTT assay; format: functional, organism-based
In short: (§1)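 Promastigotes (L. amazonensis, L. infantum; 26 °C, M199 with 20% heat-inactivated FBS, hemin, adenine, L-glutamine, plus 5% human urine for L. infantum) or T. cruzi Y epimastigotes (LIT with hemin, 10% FCS, 28 °C). Exposed to a series of concentrations for 24 h. Viability read by MTT. EC50 from sigmoidal fit of concentration–response. Triplicates, repeated two or three times.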

[2] = test system: Leishmania amazonensis; assay: Antileishmanial activity against Leishmania amazonensis MHOM/BR/1973/M2269 promastigotes after 24 hrs by MTT assay; format: functional, organism-based; settings: MHOM/BR/1973/M2269, 24 h; in short: as §1
[3] = test system: Plasmodium falciparum; assay: Antiplasmodial activity against drug-sensitive blood stage Plasmodium falciparum 3D7 by SYBR green 1 staining based fluorescence assay; format: functional, organism-based
In short: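 Sorbitol-synchronized ring-stage 3D7 exposed to a range of concentrations (samples in 0.05% DMSO), in triplicate. Then lysed with Tris/EDTA/saponin/Triton buffer containing SYBR Green I (1:20000) for 30 min. IC50 from curve fitting against untreated growth.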

[4] = test system: Leishmania infantum; assay: Antileishmanial activity against Leishmania infantum MHOM/BR/1972/LD promastigotes after 24 hrs by MTT assay; format: functional, organism-based; in short: as §1
[5] = test system: BMDM; assay: Cytotoxicity against BALB/c mouse BMDM after 24 hrs by MTT assay; format: cell-based
In short: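 Differentiated BALB/c female mouse bone marrow macrophages incubated at 37 °C with increasing concentrations for 24 h. Viability read by MTT and CC50 calculated.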

[6] = test system: Plasmodium falciparum; assay: Antiplasmodial activity against chloroquine/pyrimethamine-resistant Plasmodium falciparum K1 assessed as reduction in [3H]hypoxanthine incorporation pretreated for 48 hrs followed by [3H]hypoxanthine addition measured after 24 hrs by liquid scintillation counting method; format: functional, organism-based
[7] = Cytotoxicity against human HepG2 cells after 24 hrs by MTT assay; format: cell-based; settings: read-out: MDL50
In short: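 HepG2 cells grown in RPMI-1640 with 10% FBS, seeded at 5 × 10^3 cells/well and allowed to adhere for 18 h. Exposed to 1,000–1 μg/mL for 24 h at 37 °C, 5% CO2. MTT (5 mg/mL stock) added for 3 h, formazan dissolved in DMSO, absorbance read at 570 and 630 nm. Viability expressed as % of untreated control after background subtraction.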

[8] = Selectivity index, ratio of MDL50 for human HepG2 cells to IC50 for drug-sensitive blood stage Plasmodium falciparum 3D7; format: toxicity; settings: HepG2 cells versus blood stage Plasmodium falciparum 3D7, read-out: Selectivity Index
[9] = test system: Plasmodium falciparum; assay: Antiplasmodial activity against chloroquine/cycloguanil/pyrimethamine-resistant blood stage Plasmodium falciparum K1 by SYBR green 1 staining based fluorescence assay; format: functional, organism-based
In short: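 Freshly sorbitol-synchronized ring stages were exposed in triplicate to a concentration series, solubilized in 0.05% DMSO (v/v), alongside sample-free cultures. Cells were lysed for 30 min in 20 mM Tris pH 7.5, 5 mM EDTA, 0.008% saponin and 0.08% Triton X-100 with SYBR green I (1:20000). IC50 was obtained by curve fitting against untreated growth.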

[10] = test system: Leishmania amazonensis; assay: Antileishmanial activity against Leishmania amazonensis amastigotes infected in BALB/c mouse BMDM assessed as reduction in intracellular amastigotes after 24 hrs by microscopic analysis; format: functional, organism-based
In short: (§2)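 BALB/c bone marrow macrophages infected with stationary-phase L. amazonensis promastigotes (MOI 10) for 1 h, then washed and held 24 h at 33 °C, 5% CO2. Treated with 6.125, 25, 50 or 100 μM for 24 h at 33 °C. Cells MeOH-fixed and stained. Amastigotes counted in 300 cells per coverslip on triplicate coverslips. Expressed as % reduction versus untreated infected cells. Two independent experiments.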

[11] = test system: Leishmania amazonensis; assay: Antileishmanial activity against Leishmania amazonensis amastigotes infected in BALB/c mouse BMDM assessed as reduction in intracellular amastigotes at 50 uM after 24 hrs by microscopic analysis relative to control; format: functional; design: scale not given: the % may be the effect or the level left; in short: as §2
[12] = test system: Leishmania amazonensis; assay: Antileishmanial activity against Leishmania amazonensis amastigotes infected in BALB/c mouse BMDM assessed as reduction in intracellular amastigotes at 6.125 uM after 24 hrs by microscopic analysis relative to control; format: functional; design: scale not given: the % may be the effect or the level left; in short: as §2
[13] = test system: Leishmania amazonensis; assay: Antileishmanial activity against Leishmania amazonensis amastigotes infected in BALB/c mouse BMDM assessed as reduction in intracellular amastigotes at 100 uM after 24 hrs by microscopic analysis relative to control; format: functional; design: scale not given: the % may be the effect or the level left; in short: as §2
[14] = test system: Leishmania amazonensis; assay: Antileishmanial activity against Leishmania amazonensis amastigotes infected in BALB/c mouse BMDM assessed as reduction in intracellular amastigotes at 25 uM after 24 hrs by microscopic analysis relative to control; format: functional; design: scale not given: the % may be the effect or the level left; in short: as §2
[15] = test system: Trypanosoma brucei rhodesiense; assay: Antitrypanosomal activity against Trypanosoma brucei rhodesiense STIB 900 bloodstream forms after 72 hrs by alamar blue staining based fluorescence assay; format: functional, organism-based; settings: STIB 900, 72 h
[16] = test system: Leishmania donovani; assay: Antileishmanial activity against Leishmania donovani MHOM/ET/67/L82 amastigote forms after 72 hrs by alamar blue staining based fluorescence assay; format: functional, organism-based; settings: MHOM/ET/67/L82, 72 h

| SMILES | EC50 [1] | EC50 [2] | IC50 [3] | EC50 [4] | further results |
| --- | --- | --- | --- | --- | --- |
| [N-]=[N+]=NCC(=O)N(CCCCNC(=O)c1cc(Br)c(Br)[nH]1)CCCNC(=O)c1cc(Br)c(Br)[nH]1 | > 50 µM | > 100 µM | > 10 µM | > 100 µM | – |
| O=C(NCCCCCNC(=O)c1cc(Br)c(Br)[nH]1)c1cc(Br)c(Br)[nH]1 | 7 µM | 19 µM | > 10 µM | 24 µM | CC50 [5]: 52 µM |
| O=C(NCCCCCCCCNC(=O)c1cc(Br)c(Br)[nH]1)c1cc(Br)c(Br)[nH]1 | > 100 µM | > 100 µM | > 10 µM | > 100 µM | – |
| O=C(NCCCCNCCCNC(=O)c1cccc(Cl)n1)c1cccc(Cl)n1 | > 100 µM | > 100 µM | > 10 µM | > 100 µM | – |
| NC1=N/C(=C\CCNC(=O)c2cc(Br)c[nH]2)C(=O)N1 | – | – | – | – | IC50 [6]: 1.34 µg/mL (≈ 4.11 µM) |
| CN(CCCCNC(=O)c1cc(Br)c(Br)[nH]1)CCCNC(=O)c1cc(Br)c(Br)[nH]1 | > 100 µM | > 100 µM | 4 µM | > 100 µM | CC50 at 24 h [7]: 160 µM; selectivity ratio [8]: 35 |
| O=C(NCCCCNCCCNC(=O)c1cc(Br)c[nH]1)c1cc(Br)c[nH]1 | > 100 µM | > 100 µM | 7 µM | > 100 µM | CC50 at 24 h [7]: ≥ 400 µM; selectivity ratio [8]: ≥ 54 |
| O=C(NCCCCCCNCCCCCCNC(=O)c1cc(Br)c(Br)[nH]1)c1cc(Br)c(Br)[nH]1 | > 100 µM | > 100 µM | 2 µM | > 100 µM | CC50 at 24 h [7]: 263 µM; selectivity ratio [8]: 101 |
| Cc1ccc(C(=O)NCCCCNCCCNC(=O)c2ccc(C)o2)o1 | > 100 µM | > 100 µM | > 10 µM | > 100 µM | – |
| CC1(C)N=C(N)N=C(N)N1c1ccc(Cl)cc1 [CYCLOGUANIL] | – | – | 0.01 µM | – | IC50 [9]: 0.54 µM |
| O=C(NCCCCNCCCNC(=O)c1cc(Cl)c(Cl)[nH]1)c1cc(Cl)c(Cl)[nH]1 | > 100 µM | > 100 µM | > 10 µM | > 100 µM | – |
| O=C(NCCCNCCCCNCCCNC(=O)c1cc(Br)c(Br)[nH]1)c1cc(Br)c(Br)[nH]1 | > 100 µM | 44 µM | 2 µM | 18 to 19 µM | Activity [10]: Dose-dependent effect; CC50 at 24 h [7]: 99 µM; selectivity ratio [8]: 52; Activity [11]: 51%; Activity [12]: 27.3%; Activity [13]: 81.2%; Activity [14]: 45.4%; CC50 [5]: > 100 µM |
| O=C(O)CC1CNC(=O)c2cc(Br)c(Br)n21 (stereo not drawn) | – | – | – | – | IC50 [15]: 1.53 µg/mL (≈ 4.35 µM); IC50 [16]: 3.85 µg/mL (≈ 10.9 µM) |
| O=C(NCCCCNCCCNC(=O)c1cc2ccccc2[nH]1)c1cc2ccccc2[nH]1 | > 100 µM | > 100 µM | > 10 µM | > 100 µM | – |
| O=C(NCCSCCNC(=O)c1cc(Br)c(Br)[nH]1)c1cc(Br)c(Br)[nH]1 | 24 µM | 43 µM | > 10 µM | 24 µM | CC50 [5]: 66 µM |
| NC1NC(=O)/C(=C2/CCNC(=O)c3[nH]cc(Br)c32)N1 (stereo not drawn) [SPONGIACIDIN B] | – | – | – | – | IC50 [6]: 1.09 µg/mL (≈ 3.34 µM) |
| CC(=O)N(CCCCNC(=O)c1cc(Br)c(Br)[nH]1)CCCNC(=O)c1cc(Br)c(Br)[nH]1 | > 100 µM | > 100 µM | > 10 µM | > 100 µM | – |
| O=C(NCCCCCNC(=O)c1ccc[nH]1)c1ccc[nH]1 | > 50 µM | > 100 µM | > 10 µM | > 100 µM | – |
| O=C(NCCCCNCCCNC(=O)c1ccc[nH]1)c1ccc[nH]1 | > 100 µM | > 100 µM | > 10 µM | > 100 µM | – |
| Cc1ccc(C(=O)NCCCCNCCCNC(=O)c2ccc(C)s2)s1 | > 100 µM | > 100 µM | > 10 µM | > 100 µM | – |
| O=C(NCCCCNCCCNC(=O)c1cc(Br)c(Br)o1)c1cc(Br)c(Br)o1 | > 100 µM | 18 µM | 3 µM | 23 µM | Activity [10]: Dose-dependent effect; CC50 at 24 h [7]: ≥ 400 µM; selectivity ratio [8]: ≥ 125; Activity [11]: 60%; Activity [12]: 55.6%; Activity [13]: 77.4%; Activity [14]: 35%; CC50 [5]: 82 µM |
| O=C(NCCCCNCCCNC(=O)c1ccc(Br)s1)c1ccc(Br)s1 | > 100 µM | 76 µM | > 10 µM | 20 µM | Activity [10]: Dose-dependent effect; Activity [11]: 58.8%; Activity [12]: 46.4%; Activity [13]: 79.5%; Activity [14]: 41.5%; CC50 [5]: > 100 µM |
| O=C(NCCCCNCCCNC(=O)c1ccc(F)[nH]1)c1ccc(F)[nH]1 | > 100 µM | > 100 µM | > 10 µM | > 100 µM | – |
| O=C(NCCCCNCCCNC(=O)c1nc2ccccc2[nH]1)c1nc2ccccc2[nH]1 | > 100 µM | > 100 µM | > 10 µM | > 100 µM | – |
| NC[C@H]1[C@@H]2CN3C(=O)c4cc(Br)c(Br)n4[C@H]4NC(N)=N[C@]43[C@H]2[C@@]2(N=C(N)N[C@@H]2O)[C@@H]1Cl | – | – | – | – | IC50 [15]: 0.46 µg/mL (≈ 0.796 µM); IC50 [16]: 1.48 µg/mL (≈ 2.56 µM); IC50 [6]: 1.48 µg/mL (≈ 2.56 µM) |
| Cc1cccc(C(=O)NCCCCNCCCNC(=O)c2cccc(C)n2)n1 | > 100 µM | > 100 µM | > 10 µM | > 100 µM | – |
